According to ChEMBL document CHEMBL3124923, “Isolation, structure elucidation, and biological activity of altersolanol P using Staphylococcus aureus fitness test based genome-wide screening” (2014):
In brackets after ≈: the same amount, converted by molar mass. Activity calls are given as the source filed them. No cut-off for these calls is given here.

What was measured:
Type in all cases: functional
[1] = test system: Staphylococcus aureus; test: Antimicrobial activity against Staphylococcus aureus
[2] = test system: Pseudomonas aeruginosa; test: Antimicrobial activity against Pseudomonas aeruginosa
[3] = test system: Candida albicans; test: Antimicrobial activity against Candida albicans MY 1055 after 20 hrs by 2-fold serial broth dilution method; conditions: MY 1055, 20 h
Summary of the method: (§1)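 MIC for each strain determined following the NCCLS (now CLSI) method, using 2-fold serial dilution of the compound. For the S. aureus Smith strain, MIC was also run with 50% human serum in the medium.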

[4] = test system: Streptococcus pneumoniae; test: Antimicrobial activity against Streptococcus pneumoniae CL 2883 grown in iso sensitet medium after 20 hrs by 2-fold serial broth dilution method; conditions: CL 2883, 20 h; summary of the method: as §1
[5] = test system: Streptococcus pneumoniae; test: Antimicrobial activity against Streptococcus pneumoniae CL 2883 grown in 2.5 % lysed horse blood medium after 20 hrs by 2-fold serial broth dilution method; conditions: CL 2883, 20 h; summary of the method: as §1
[6] = test system: Escherichia coli; test: Antimicrobial activity against Escherichia coli MB 5746 harboring envA/tolC gene after 20 hrs by 2-fold serial broth dilution method; conditions: MB 5746, 20 h
Summary of the method: (§2)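 MIC read following the NCCLS (now CLSI) method, using 2-fold serial dilutions of test compound against each strain.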

[7] = test system: Staphylococcus aureus; test: Antimicrobial activity against Staphylococcus aureus Smith MB 2865 after 20 hrs by 2-fold serial broth dilution method; conditions: Smith MB 2865, 20 h; summary of the method: as §1
[8] = test system: Bacillus subtilis; test: Antimicrobial activity against Bacillus subtilis MB 964 after 20 hrs by 2-fold serial broth dilution method; conditions: MB 964, 20 h; summary of the method: as §1
[9] = test system: Enterococcus faecalis; test: Antimicrobial activity against vancomycin-sensitive Enterococcus faecalis CL 8516 after 20 hrs by 2-fold serial broth dilution method; conditions: CL 8516, 20 h; summary of the method: as §2
[10] = test system: Haemophilus influenzae; test: Antimicrobial activity against Haemophilus influenzae MB 4572 after 20 hrs by 2-fold serial broth dilution method; conditions: MB 4572, 20 h; summary of the method: as §1
[11] = test system: Staphylococcus aureus; test: Antimicrobial activity against Staphylococcus aureus Smith MB 2865 after 20 hrs by 2-fold serial broth dilution method in presence of 50 % human serum; conditions: for MIC: Smith MB 2865, 20 h; summary of the method: as §1
[12] = test system: Escherichia coli; test: Antimicrobial activity against wild-type Escherichia coli MB 2884 after 20 hrs by 2-fold serial broth dilution method; conditions: MB 2884, 20 h; summary of the method: as §1

| MIC [1] [µg/mL] | MIC [2] [µg/mL] | Compound | also measured |
| --- | --- | --- | --- |
| 12.5 (≈ 39 µM) | 12.5 (≈ 39 µM) | COc1cc(O)c2c(c1)C(=O)C1=C(C[C@@H](O)[C@@](C)(O)[C@@H]1O)C2=O [ALTERSOLANOL C] |  |
| 12.5 (≈ 40.5 µM) | 12.5 (≈ 40.5 µM) | COc1cc(O)c2c(c1)C(=O)[C@H]1C[C@](C)(O)[C@H](O)C[C@@H]1[C@H]2O [ALTERSOLANOL J] |  |
| 12.5 (≈ 38.5 µM) | 12.5 (≈ 38.5 µM) | COc1cc(O)c2c(c1)C(=O)[C@@H]1[C@H](C[C@@H](O)[C@@](C)(O)[C@@H]1O)[C@H]2O [ALTERSOLANOL K] | MIC [3]: 8 µg/mL (≈ 24.7 µM); Activity [11]: Active |
| 12.5 (≈ 37.4 µM) | 12.5 (≈ 37.4 µM) | COc1cc(O)c2c(c1)C(=O)C1=C(C2=O)[C@H](C)[C@@H](O)[C@@](C)(O)[C@@H]1O |  |
| 12.5 (≈ 37.2 µM) | 12.5 (≈ 37.2 µM) | COc1cc(O)cc2c1C(=O)C1=C(C2=O)[C@@H](O)[C@](C)(O)[C@H](O)[C@H]1O |  |
| 12.5 (≈ 39 µM) | 12.5 (≈ 39 µM) | COc1cc(O)c2c(c1)C(=O)C1=C(C[C@H](O)[C@@](C)(O)[C@@H]1O)C2=O |  |

More lines, now with the values behind:

| Compound | MIC [1] [µg/mL] | MIC [2] [µg/mL] | also measured |
| --- | --- | --- | --- |
| CC1(C)S[C@@H]2[C@H](NC(=O)Cc3ccccc3)C(=O)N2[C@H]1C(=O)O [PENICILLIN G] |  |  | MIC [3]: > 64 µg/mL; MIC [4]: < 0.015 µg/mL; MIC [5]: < 0.015 µg/mL; MIC [6]: 8 µg/mL (≈ 23.9 µM); MIC [7]: < 0.06 µg/mL; MIC [8]: < 0.06 µg/mL; MIC [9]: 4 µg/mL (≈ 12 µM); MIC [10]: 0.06 µg/mL (≈ 0.179 µM); MIC [11]: 0.12 µg/mL |
| COc1cc(O)c2c(c1)C(=O)C1=C(C2=O)[C@H](O)[C@@H](O)[C@@](C)(O)[C@@H]1O [ALTERSOLANOL A] | 12.5 (≈ 37.2 µM) | 12.5 (≈ 37.2 µM) |  |
| COc1cc(O)c2c(c1)C(=O)C1=C(C2=O)[C@H](O)[C@H](O)[C@@](C)(O)[C@@H]1O | 12.5 (≈ 37.2 µM) | 12.5 (≈ 37.2 µM) |  |
| COc1cc(O)c2c(c1)C(=O)C1=C(C[C@@H](O)[C@@](C)(O)C1)C2=O [ALTERSOLANOL B] | 12.5 (≈ 41.1 µM) | 12.5 (≈ 41.1 µM) |  |
| C[C@@]1(O)CCC2=C(C(=O)c3cccc(O)c3C2=O)[C@@H]1O | 2 (≈ 7.29 µM) |  | MIC [3]: 8 µg/mL (≈ 29.2 µM); MIC [4]: 4 µg/mL (≈ 14.6 µM); MIC [5]: 8 µg/mL (≈ 29.2 µM); MIC [6]: 32 µg/mL (≈ 117 µM); MIC [7]: 4 µg/mL (≈ 14.6 µM); MIC [8]: 2 µg/mL (≈ 7.29 µM); MIC [9]: 1 µg/mL (≈ 3.65 µM); MIC [10]: 2 µg/mL (≈ 7.29 µM); MIC [11]: > 64 µg/mL; MIC [12]: > 64 µg/mL |
| COc1cc(O)cc2c1C(=O)C1=C(C2=O)[C@H](O)[C@](C)(O)[C@H](O)[C@H]1O | 12.5 (≈ 37.2 µM) | 12.5 (≈ 37.2 µM) |  |
